Laboratory results as given in ChEMBL document CHEMBL4619820, “Development of Novel AKR1C3 Inhibitors as New Potential Treatment for Castration-Resistant Prostate Cancer” (J Med Chem, 2020).
Activity calls are given as the source filed them. No cut-off for these calls is given here.

Assays:
[1] = Toxicity in Balb/c nu/nu athymic mouse xenografted with human 22Rv1 cells assessed as effect on lung histology at 100 mg/kg, ip dosed twice per week for 6 weeks by H and E staining dependent light microscopy based histopathological analysis; format: organism-based, CWR22R; details: in vivo, 1008 h
Procedure, shortened: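 Mice carrying 22Rv1 xenografts were dosed intraperitoneally, with vehicle controls n=15 and treated groups n=10. Tissue sections of kidney, liver and lung were stained with hematoxylin and eosin and examined by light microscopy at ×40 magnification for histopathological changes.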

CWR22R = test: Antitumor activity against human 22Rv1 cells xenografted in Balb/c nu/nu athymic mouse assessed as reduction in tumor volume at 50 mg/kg, ip dosed twice per week for 6 weeks; format: functional, organism-based
Procedure, shortened: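 22Rv1 xenograft mice dosed intraperitoneally with vehicle (control, n=15), 50 mg/kg (n=10) or 100 mg/kg (n=10); tumor size followed over time; body weights recorded.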

SMILES	Activity [1]	Activity (CWR22R)
CCc1cccc(NC(=O)c2cc3cccc(O)c3oc2=N)c1	Non-Toxic	
Cc1ccc(NC(=O)c2cc3cccc(O)c3oc2=N)cc1		Active
